Tested on: not listed separately
Assay: Plasma clearance in rat
Assay type: ADME, organism-based
Details: not given

clearance [mL/min/kg] | Compound
6.67 | COc1ccc(Sc2ccc(Cl)cc2N2CCN(CC(=O)O)[C@H](C)C2)cc1

Biological target: T1, Sodium- and chloride-dependent glycine transporter 1 (Homo sapiens, UniProt P48067)
T1 sequence (P48067 whole entry): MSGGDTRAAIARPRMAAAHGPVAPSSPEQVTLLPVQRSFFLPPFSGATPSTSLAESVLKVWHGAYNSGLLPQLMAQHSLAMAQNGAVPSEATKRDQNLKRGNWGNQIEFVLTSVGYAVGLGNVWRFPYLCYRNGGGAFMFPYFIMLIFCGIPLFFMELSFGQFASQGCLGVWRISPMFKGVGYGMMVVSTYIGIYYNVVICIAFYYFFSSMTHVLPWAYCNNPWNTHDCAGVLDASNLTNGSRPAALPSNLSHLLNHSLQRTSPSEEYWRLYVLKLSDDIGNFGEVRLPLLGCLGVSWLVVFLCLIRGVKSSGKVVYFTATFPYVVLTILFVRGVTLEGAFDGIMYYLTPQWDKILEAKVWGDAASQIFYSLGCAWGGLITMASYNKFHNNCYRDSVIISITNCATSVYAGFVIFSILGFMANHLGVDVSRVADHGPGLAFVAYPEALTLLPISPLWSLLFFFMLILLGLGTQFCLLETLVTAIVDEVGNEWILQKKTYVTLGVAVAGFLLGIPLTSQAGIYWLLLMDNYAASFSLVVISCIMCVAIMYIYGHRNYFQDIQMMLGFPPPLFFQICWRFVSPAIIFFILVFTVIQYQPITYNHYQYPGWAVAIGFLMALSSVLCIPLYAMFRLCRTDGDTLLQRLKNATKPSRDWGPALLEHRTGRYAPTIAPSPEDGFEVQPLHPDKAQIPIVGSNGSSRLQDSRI
Assay: Inhibition of uptake of [3H]-glycine into cells transfected with human GlyT-1b transporter
Details: not given

Compound | IC50 [nM]
CC(=O)Nc1ccc(Sc2ccccc2N2CC(C)N(CC(=O)O)CC2C)cc1 (stereo not drawn) | 22000
COc1ccc(Sc2ccc(Cl)cc2N2CCN(CC(=O)O)C(C)C2)cc1 (stereo not drawn) | 290
COc1ccc(Sc2ccccc2N2C[C@@H](C)N(CC(=O)O)C[C@@H]2C)cc1 | 160
COc1ccc(Sc2ccccc2N2C[C@H](C)N(CC(=O)O)C[C@H]2C)cc1 | 53000
COc1ccc(Sc2ccc(Cl)cc2N2CCN(CC(=O)O)[C@@H](C)C2)cc1 | 1400
COc1ccc(Sc2ccc(Cl)cc2N2CC(C)N(CC(=O)O)CC2C)cc1 (stereo not drawn) | 1700
COc1ccc(Sc2ccccc2N2CCN(CC(=O)O)CC2)cc1 | > 10000
CN(CC[C@@H](Oc1ccc(C(F)(F)F)cc1)c1ccccc1)CC(=O)O | 320
COc1ccc(Sc2ccccc2N2C[C@@H](C)N(CC(=O)O)C[C@H]2C)cc1 | 16000
CC1CN(c2ccccc2Sc2ccccc2)C(C)CN1CC(=O)O (stereo not drawn) | 2900
COc1ccc(Sc2ccccc2N2CCN(CC(=O)O)C(C)C2)cc1 (stereo not drawn) | 1700

Further lines, results first:

IC50 [nM] | Compound
> 10000 | COc1ccc(Sc2ccccc2N2CCN(CC(=O)O)CC2C)cc1 (stereo not drawn)
1500 | COc1ccc(Sc2ccccc2N2CCN(CC(=O)O)C(C)(C)C2)cc1
360 | CC1CN(c2ccccc2Sc2ccc(Cl)cc2)C(C)CN1CC(=O)O (stereo not drawn)
3600 | CC1CN(c2ccccc2Sc2ccc(O)cc2)C(C)CN1CC(=O)O (stereo not drawn)
> 10000 | CC1CN(c2ccccc2Sc2ccc(-c3ccccc3)cc2)C(C)CN1CC(=O)O (stereo not drawn)
550 | Cc1ccc(Sc2ccccc2N2CC(C)N(CC(=O)O)CC2C)cc1 (stereo not drawn)
> 50000 | COc1ccc(Sc2ccc(OC)cc2N2CC(C)N(CC(=O)O)CC2C)cc1 (stereo not drawn)
580 | COc1ccc(Sc2ccccc2N2CC(C)N(CC(=O)O)CC2C)cc1 (stereo not drawn)
18000 | COc1ccc(Sc2ccccc2N2C[C@H](C)N(CC(=O)O)C[C@@H]2C)cc1
1900 | CC1CN(c2ccccc2Sc2ccc(F)cc2)C(C)CN1CC(=O)O (stereo not drawn)
4600 | COc1ccc(Sc2ccc(OC)cc2N2CCN(CC(=O)O)C(C)C2)cc1 (stereo not drawn)
1600 | COc1ccc(Sc2ccc(C)cc2N2CCN(CC(=O)O)C(C)C2)cc1 (stereo not drawn)
150 | COc1ccc(Sc2ccc(Cl)cc2N2CCN(CC(=O)O)[C@H](C)C2)cc1

Tested on: not listed separately
Assay: Oral bioavailability in rat
Assay type: ADME, organism-based
Details: in vivo
How it was run: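 Rat pharmacokinetics, oral dosing as a solution.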

bioavailability [%] | Compound
100 | COc1ccc(Sc2ccc(Cl)cc2N2CCN(CC(=O)O)[C@H](C)C2)cc1

Tested on: not listed separately
Assay: Half-life in rat
Assay type: ADME
Details: in vivo

half-life [min] | Compound
240 | COc1ccc(Sc2ccc(Cl)cc2N2CCN(CC(=O)O)[C@H](C)C2)cc1

Tested on: Rattus norvegicus
Assay: Compound tested for increase in levels of glycine in the ventral hippocampus at a dose of 4.6 mg/kg after 60 min of s.c. administration
Assay type: functional
Details: not given
How it was run: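 In vivo microdialysis in freely moving rats, ventral hippocampus. Compound given subcutaneously. Extracellular glycine measured, with mean basal pre-injection values normalised to 100%; n is the number of animals.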

Compound | Increase [%]
COc1ccc(Sc2ccc(Cl)cc2N2CCN(CC(=O)O)[C@H](C)C2)cc1 | 140

Source: ChEMBL document CHEMBL1137132, “The synthesis and SAR of 2-arylsulfanyl-phenyl piperazinyl acetic acids as glyT-1 inhibitors” (Bioorg Med Chem Lett, 2004)
